Test results taken from publication PMC3074116 (Translational stroke research, 2011).
pEC50, pIC50: −log10 of the molar value.

Key:
[1] = system: H4IIE cells; test: Intracellular glutathione; type: cell-based, rat; settings: for GSH content TC50: 24-h exposure; for effect on intracellular GSH content: 1–300 μM
[2] = system: H4IIE cells; test: Lipid peroxidation measured as 8-isoprostane; type: cell-based, rat; settings: 1–300 μM
[3] = Metabolic stability in rat microsomes; type: in vitro ADME; settings: 1 μM; for metabolic stability (in words): male Sprague–Dawley rat microsomal preparation; for percent of parent remaining: HPLC/MS
Outline: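 Incubated at 1 μM for 30 min at 37°C with pooled liver microsomes from non-induced male Sprague–Dawley rats. Parent loss measured by HPLC-MS on a C18 column at 50°C (water/0.1% formic acid; acetonitrile/0.07% formic acid). Triplicate percent parent remaining; ranked low (100–65%), moderate (65–45%) or high (<45%) metabolism.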

[4] = system: H4IIE cells; test: CTox ranking; type: cell-based, rat; settings: generated from TC50 values by proprietary algorithm
[5] = Solubility in culture medium; type: physicochemical; settings: for soluble up to and including: culture medium with 10% bovine serum and 10% calf serum, 37°C
[6] = system: H4IIE cells; settings: for Cell number (cell mass) TC50: 24-h exposure, n=7 replicates
[7] = system: H4IIE cells; settings: 24-h exposure, GST leakage, n=3 replicates
[8] = system: H4IIE cells; settings: 24-h exposure, n=7 replicates
[9] = system: Cytochrome P450 1A1/2
[10] = system: rabbit embolic stroke model; settings: cited from earlier work
[11] = system: HT22 cells; settings: read-out: EC50 neuroprotection, glutamate (5 mM); cited from earlier work
[12] = system: HT22 cells; settings: cited from earlier work
[13] = system: rat cognition assay; settings: 10 mg/kg by gavage; cited from earlier work
[14] = system: P-glycoprotein (PgP); test: P-glycoprotein binding using the MTT assay with and without cyclosporin A; settings: 50 μM, 24-h exposure, n=7; for % Control (compound+CSA): with CSA; for % Control (compound): without CSA
[15] = 100 mg/kg single bolus injection

Row | Compound | GSH content TC50 [1] | effect on 8-isoprostane (lipid peroxidation) [2] | metabolic stability (in words) [3] | percent of parent remaining ([3]; rat microsomes, 30 min at 37°C) | CTox value (sustained concentration expected to produce toxicity in a rat 14-day repeat dose study) [4] | soluble up to and including [5] | Cell number (cell mass) TC50 [6] | MemTox TC50 [7] | % Control (compound+CSA) [14] | % Control (compound) [14] | effect on intracellular GSH content [1] | further results
1 | COc1cc(C=Cc2cc(/C=C/c3ccc(O)c(OC)c3)nn2-c2ccccc2)ccc1O [CNB-001] | 76 µM | did not have any effect | metabolically unstable | 42% | 42 µM | ≥ 100 µM | 88 µM | 193 µM | 79.0% | 79.9% |  | metabolism ranking ([3]; rat microsomes, 30 min at 37°C): high (<45% as high); solubility at 300 μM ([5]; culture medium, 300 μM): not completely soluble; MTT TC50 [8]: 131 µM; concentration with apparent inhibition of EROD activity ([9]; Fig. 2): above 10 μM; pIC50 ([9]; read-out: EROD activity inhibition IC50, H4IIE cells): ~4.60; acute toxicity [10, 15]: without any signs of acute toxicity; behavior [10, 15]: significant behavioral improvement; pEC50 [11]: 6.15; effect on GSH levels in HT22 cells [12]: no effect; object recognition index [13]: significantly increased
2 | CC(C)(C)[N+]([O-])=Cc1ccc(S(=O)(=O)[O-])cc1S(=O)(=O)[O-].[Na+].[Na+] [NXY-059, Disodium 4-[[(1,1,-dimethylethyl)imino]methyl]benzene-1,3-disulfonate N-oxide] | > 300 µM | no effect | very stable metabolically | 93% | > 300 µM | ≥ 300 µM | >300 µM | >300 µM | 93.6% | 100.0% | no effect | maximum therapeutic window ([10]; time following embolization): 1 h
3 | CC1=NN(c2ccccc2)C(=O)C1 [Radicut, 3-Methyl-1-phenyl-2-pyrazolin-5-one] | > 300 µM | no effect | metabolically unstable | 28% | > 300 µM |  | >300 µM | >300 µM | 94.8% | 95.9% | no effect | solubility [5]: ≥ 300 µM; decrease in cell proliferation ([6]; 300-μM exposure): 30%; time of administration following embolization at which still active [10]: 3 h
